Compound activity deposited in PubChem by several laboratories.
PABP polyA inh = blocks human PABP binding to poly(A) RNA. P11940. fluorescence polarization. inhibition, % at 35 µM. hit rate 1% among 290,000;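 note: calls also rest on retests at 20 µM and on dose response follow-up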
Target sequence (P11940 whole entry, looked up): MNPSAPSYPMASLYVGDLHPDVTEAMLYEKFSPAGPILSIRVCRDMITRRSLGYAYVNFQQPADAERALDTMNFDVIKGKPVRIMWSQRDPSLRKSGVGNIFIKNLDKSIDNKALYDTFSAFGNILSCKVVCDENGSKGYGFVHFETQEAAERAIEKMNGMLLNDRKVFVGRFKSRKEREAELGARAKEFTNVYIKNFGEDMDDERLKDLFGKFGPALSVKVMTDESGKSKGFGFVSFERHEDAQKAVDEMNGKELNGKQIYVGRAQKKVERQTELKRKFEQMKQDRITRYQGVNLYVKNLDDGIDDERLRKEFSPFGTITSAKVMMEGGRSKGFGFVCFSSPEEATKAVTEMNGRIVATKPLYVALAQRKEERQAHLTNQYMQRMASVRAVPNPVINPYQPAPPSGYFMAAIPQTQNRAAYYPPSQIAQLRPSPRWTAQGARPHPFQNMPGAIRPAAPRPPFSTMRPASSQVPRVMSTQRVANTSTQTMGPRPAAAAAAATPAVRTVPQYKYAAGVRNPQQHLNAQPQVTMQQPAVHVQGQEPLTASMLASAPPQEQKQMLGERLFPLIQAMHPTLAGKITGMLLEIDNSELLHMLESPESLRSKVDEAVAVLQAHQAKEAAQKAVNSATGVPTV
NS3 helicase inh = blocks Hepatitis C virus NS3 helicase unwinding; NS3 helicase DNA unwinding, Cy5 molecular beacon fluorescence; inhibition, % at 10.9 µM; hit rate 0.56% among 290,000;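 active = inhibition above the mean of all tested compounds plus 3 SD, set per campaign, cut at about 35% in these data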;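 note: 0% = DMSO wells and 100% = thioflavine S control wells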
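Control set: DMSO versus 110 µM thioflavine S; Material: NS3 helicase fragment of HCV; Measured by: Cy5 fluorescence at 0 and 60 min, beacon hairpin quenching; Read-out basis: percent inhibition from t60/t0 fluorescence ratio; Times: reaction time 60 min, 25 °C; Repeats: single replicate; Compound dosing: single dose, 10.9 µM nominal final, DMSO 0.8% final.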
eIF4H FP inh = inhibitors of RNA binding by human eIF4H. eIF4H fluorescence polarization binding assay. inhibition, % at 35 µM. hit rate 0.94% among 290,000;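 note: calls also rest on retests at 20 µM and on dose response follow-up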
MLLE-PAM2 inh = inhibitors of microRNA-mediated deadenylation, human PABP1 MLLE binding | P11940 | GST-MLLE / FITC-PAM2 fluorescence polarization | inhibition, % at 20 µM | hit rate 0.36% among 360,000 | AID 588489; in the data active = inhibition above about 35%, passing the limit was not always enough;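 note: plate controls were DMSO wells with GST-MLLE for no effect and wells lacking GST-MLLE protein for full effect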
ZTA counter = ZTA (EBV) inhibition in EBNA-1 counter-screen | P03206 | ZTA-DNA binding, fluorescence polarization | inhibition, % at 11 µM | hit rate 0.15% among 320,000; in the data active = inhibition above about 33%
EBNA-1 inhibitor = blocks EBNA-1 binding to DNA; EBNA-1 DNA binding, fluorescence polarization; inhibition, % at 14.8 µM; hit rate 0.34% among 300,000; AID 1950; in the data active = inhibition above about 28%
NS3 helicase cf = HCV NS3 helicase inhibition, confirmation assay | inhibition, % at 10.9 µM | AID 1943 | NS3 helicase DNA unwinding, Cy5 molecular beacon fluorescence | shares compounds with NS3 helicase inh | hit rate 31% among 1,600;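 active = inhibition above the mean of all tested compounds plus 3 SD, cutoff set per campaign, cut at about 36% in these data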
DNA FID counter = counter-screen for HCV NS3 helicase inhibitors: DNA intercalator displacement; shares compounds with NS3 helicase inh; DNA fluorescent intercalator displacement, fluorescence; inhibition, % at 7.9 µM; hit rate 4% among 1,600; in the data active = inhibition above about 37%;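 note: 0% = vehicle and 100% = reference compound; higher means more displacement of ethidium bromide from the DNA hairpin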
DNA FID DR = displaces fluorescent intercalator from DNA, HCV helicase counter-screen | IC50, µM | shares compounds with NS3 helicase inh | 120 tested, under 10 active | fluorescent intercalator displacement from DNA, fluorescence
Starred values were filed as active, the others as inactive; ? = inconclusive; · = not tested or not shown; + = active, no number. Hits are enriched below; roughly 2.1% of the tested compounds scored in any of these assays. Unless noted, the rule behind the calls is not given here.

SMILES	PABP polyA inh	NS3 helicase inh	eIF4H FP inh	MLLE-PAM2 inh	ZTA counter	EBNA-1 inhibitor	NS3 helicase cf	DNA FID counter	others
O=C(Nc1ccccc1N1CCCCC1)c1ccc(-c2cccc(Cl)c2)o1	-8	-16	6	-8	-8	-3	·	·
O=S(=O)(Nc1nc2ccccc2nc1NCc1ccco1)c1ccc(Cl)cc1	23	29	13	-8	6	8	·	·
CC(=O)N=Cc1c(C)c(C#N)c(=O)n(C)c1O	-10	-3	?	13	-3	6	·	·
COC(=O)c1ccc(NC(=O)CCS(=O)(=O)c2ccc3c(c2)NC(=O)C(C)S3)cc1 (configuration not stated)	9	-5	4	-4	-10	4	·	·
COC(=O)c1ccccc1-c1ccc(/C=N/NC(=O)c2cc3ccccc3o2)o1	-4	38*	0	-3	-5	4	-5	-26
O=C(NCCO)Nc1ccc2nc(-c3ccco3)c(-c3ccco3)nc2c1	?	57*	?	·	42*	23	67*	38*
Oc1cccc(Nc2ncnc3c2oc2ccccc23)c1	2	-6	-8	0	2	-5	·	·
O=c1[nH]c(=S)[nH]c2c1C(c1ccc(Br)cc1)c1c([nH]c(=S)[nH]c1=O)O2	93*	43*	83*	38	67*	31*	75*	5
O=[N+]([O-])c1ccccc1SNc1ccc(Br)cn1	-13	-5	5	22	-20	-8	·	·
S=C(Nc1ccc(N2CCOCC2)cc1)Nc1ccc2nc(-c3ccco3)c(-c3ccco3)nc2c1	?	55*	?	92	-17	-8	18	-4
O=C(c1ccc2nc(-c3ccco3)c(-c3ccco3)nc2c1)N1CCN(c2ncccn2)CC1	67*	53*	85*	24	9	8	84*	19	DNA FID DR=>79
O=C(N/N=C\C=C\c1ccc([N+](=O)[O-])o1)c1cccs1	53*	54*	100*	-19	·	·	2	12
CCCNC(=O)C1(C)CCCN(Cc2c3ccccc3nn2C)C1 (configuration not stated)	·	·	·	4	·	·	·	·
COc1ccc2ccccc2c1C1CC(=O)N2CN(Cc3ccco3)CSC2=C1C#N (configuration not stated)	1	47*	-4	-24	12	5	46*	-35
O=C(NNC1CC(=O)N(c2ccc(Cl)cc2)C1=O)c1ccccc1Cl (configuration not stated)	-7	38*	-5	-6	-5	4	-14	-6
Cc1ccc2c(c1)N(C(=O)CCC(=O)N1CCOCC1)CC(C)O2 (configuration not stated)	-2	4	-2	15	4	8	·	·
CCOc1ccc(/C=C/C(=O)c2cc(Br)ccc(=O)c2O)cc1	6	59*	77	-55	15	2	77*	5	DNA FID DR=>79
CC(C)Oc1ccc(F)cc1-c1cc(C(=O)N2CCc3ccccc3C2)[nH]n1	·	·	·	-6	·	·	·	·
CC(=O)c1ccc(NC(=O)c2ccc3nc(-c4ccco4)c(-c4ccco4)nc3c2)cc1	84*	39*	103*	8	3	26	78*	34
CCC(C)[C@H](NC(=O)[C@@H]1CSC2c3ccccc3C(=O)N21)C(=O)NCC1CCCO1 (some centres not stated)	-6	1	1	18	-1	2	·	·
O=C1CSC(=S)N1/N=C/c1cc(Br)ccc1O	0	27	14	·	8	-7	·	·
COc1ccccc1NC(=O)/C=C\c1ccco1	6	53*	6	7	2	-15	-10	-1
N#Cc1ccccc1S(=O)(=O)N1CCC(C(=O)NCc2ccccc2CN2CCCC2)CC1	·	·	·	10	6	·	·	·
Cc1cc(C)cc(C(=O)NC(=S)Nc2cccnc2)c1	-3	-4	-13	14	-5	6	·	·
O=C(O)c1ccccc1N1C(=O)C2C3c4ccccc4C(Br)(c4ccccc43)C2C1=O (configuration not stated)	0	40*	0	-1	-1	-2	42*	-21
SMILES	PABP polyA inh	NS3 helicase inh	eIF4H FP inh	MLLE-PAM2 inh	ZTA counter	EBNA-1 inhibitor	NS3 helicase cf	DNA FID counter	others
CNc1ccc(Br)cc(C(=O)/C=C/c2cccc(Cl)c2Cl)c1=O	65*	37*	81	-120	·	·	68*	24	DNA FID DR=>79
CCCCCCCCCc1nc2sc3c(c2c(=O)n1NC(=O)c1ccccc1[N+](=O)[O-])CC(C)(C)OC3	2	37*	-4	2	2	-7	50*	4	DNA FID DR=>79
CCOc1ccccc1NS(=O)(=O)c1ccc(-n2cccn2)cc1	5	-3	-8	-6	-14	-7	·	·
Cc1ccc(-n2c(SCC(N)=O)nnc2-c2cccnc2)c(C)c1	1	8	1	-24	19	3	·	·
Cc1ccccc1C(=O)Nc1scc(-c2ccc(Br)cc2)c1C(=O)O	·	·	·	2	5	5	·	·
O=C(O)c1cccc(NC(=S)N/N=C/c2ccccc2OCc2ccc(Br)cc2)c1	5	42*	42	30	-6	27	63*	4
O=c1[nH]c(C(F)(F)F)nc2c1nc1n2CCC1	·	·	·	10	·	·	·	·
CC(/C=C1\SC(=S)N(NC(=O)c2ccncc2)C1=O)=C\c1ccccc1	18	78*	-6	-6	11	1	34	2
CC1(C)CC(=O)c2cc(OCC(=O)N3CCCCCC3)ccc2O1	6	10	8	1	7	2	·	·
O=C(NC(CCl)c1ccccc1)c1ccc(Cl)cc1 (configuration not stated)	7	-5	-1	-4	-6	-18	·	·
CCCCCn1c(C)c2c(OCC)cccc(=O)c2c1C	20	54*	28	-8	1	2	-5	-27
CCOc1cc(/C=C2/NC(=O)NC2=O)cc([N+](=O)[O-])c1O	24	1	0	-4	1	2	·	·
Cc1cccc(S(=O)(=O)N(C)C[C@@H]2OCc3cn(nn3)CCCC(=O)N([C@@H](C)CO)C[C@H]2C)c1	·	·	·	-1	·	·	·	·
